# Reference: the RNAGym collection of RNA variant scans (doi:10.1126/science.aae0568)
# Variants at the floor of the assay were thinned out.
# B1: tRNA (parent)
# chain: GUUCCGUUGGCGUAAUGGUAACGCGUCUCCCUCCUAAGGAGAAGACUGCGGGUUCGAGUCCCGUACGGAACG
# Variants of: B1
# Test: yeast fitness relative to wild type (ratio to wild type); higher = fitter; tRNA-Arg(CCU), competitive growth, 37 C, YPD
# Method in brief: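 Start and end populations of a pooled competition were compared by 100-nucleotide paired-end sequencing of gene amplicons. The Saccharomyces cerevisiae strains carried tRNA-Arg(CCU) gene variants at the native genomic locus, synthesised with a 3% per-site mutation rate at 69 sites, and competed in YPD at 37°C for 24 hours in six parallel replicates. Darwinian fitness relative to wild type was based on the change in genotype frequencies. Genotypes required ≥ 100 starting reads, and estimates < 0.5 were set to 0.5.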
row,Variant,yeast fitness
1,GUUCCGUUGGCGUAAUGGUAACGCGUCUCCUUCUUAAGGAGAAGACUGCGGGUUCGAGUCCCGUACGGAACG [C31U C34U],0.748
2,GUUCCGUUGGCGUAAUGGUAACGCGUCUCCUUCGUAAGGAGAAGACUGCGGGUUCGAGUCCCGUACGGAACG [C31U C34G],0.591
3,GUUCCGUUGGCGUAAUGGUAACGCGUCUCCUUCCUAAGGAGAGGACUGCGGGUUCGAGUCCCGUAUGGAACG [C31U A43G C66U],0.724
4,GUUCCGUUGGCGUAAUGGUAACGCGUCUCCUUCCUAAGGAGAAGACUGUGGGUUCGAGUCGCGUACGGAACG [C31U C49U C61G],0.638
5,GUUCCGUUGGCGUAAUGGUAACGCGUCUCCUUCAUGACGAGAAGACUGCGGGUUCGAGUCCCGUACGGUACG [C31U C34A A36G G38C A69U],≤ 0.5
6,GUUCCGUUGGCGUAAUGGUAACGCGUCUCCUUCCUAAGGAGAAGAAUGCGGGUUCGAGUCCCGUACGGCACG [C31U C46A A69C],0.757
7,GUUCCGUUGGCGUAAUGGUAACGCGUCUCCUUCCUAAGGAGAAGCCCGCGGGUUCGAGUCCCGUACGGAUCG [C31U A45C U47C A70U],≤ 0.5
8,GUUCCGUUGGCGUAAUGGUAACGCGUCUCCUUCAUAAGGAGAAGUCUGCGGGUUCGAGUCUCGUACGGAACG [C31U C34A A45U C61U],≤ 0.5
9,GUUCCGUUGGCGUAAUGGUAACGCGUCUCCUUCCUAAGGAGAAGAGUGCUGGUUCGAGUCUCGUACGGAACG [C31U C46G G50U C61U],≤ 0.5
10,GUUCCGUUGGCGUAAUGGUAACGCGUCUCCUUACUAAGGAGAAGACUGCAGGUUCGAGUCCCGUGCGGAACG [C31U C33A G50A A65G],≤ 0.5
11,GUUCCGUUGGCGUAAUGGUAACGCGUCUCCUUCGUAAGGAGCAGACGGCGGGUUCGAGUCCCGUCUGGAACG [C31U C34G A42C U47G A65C C66U],≤ 0.5
12,GUUCCGUUGGCGUAAUGGUAACGCGUCUCCUUCUUAAGGAGAAGACUGCGGGUUCGCGUCCCGUACGGAACG [C31U C34U A57C],≤ 0.5
13,GUUCCGUUGGCGUAAUGGUAACGCGUCUCCUUCCUAAGGAGAAGUCUGCGGGUUCCAGUCCCGUACGGAACG [C31U A45U G56C],≤ 0.5
14,GUUCCGUUGGCGUAAUGGUAACGCGUCUCCUUCCUAAGGAGAAGACUGUGGGUUCGAGUCCCGUACGGAACG [C31U C49U],1.04
15,GUUCCGUUGGCGUAAUGGUAACGCGUCUCCUUACUAAGGAGAAGAAUGCGGGUUCGAGUCCCGUACGGAACG [C31U C33A C46A],0.596
16,GUUCCGUUGGCGUAAUGGUAACGCGUCUCCUUCCUAAGGAGAAGACUGCGGGUUCGUGUCCCGUACGGAACG [C31U A57U],0.619
17,GUUCCGUUGGCGUAAUGGUAACGCGUCUCCUUCCUAAGGAGAAGACUGCGGGUUCGGGUCCCGUACGGAACG [C31U A57G],1.06
18,GUUCCGUUGGCGUAAUGGUAACGCGUCUCCUUCAUAAGGGGAAGACUGCGGGUUCGAGACCCGUACGGAACG [C31U C34A A40G U59A],0.566
19,GUUCCGUUGGCGUAAUGGUAACGCGUCUCCUUCCUAAGGAGAAGUCUGCGGGUUCGAGUCCCGUACGGUACG [C31U A45U A69U],1

row,Variant,yeast fitness
1,GUUCCGUUGGCGUAAUGGUAACGCGUCUCCUUCCUAAGGAGAAGACUGCGGGUUCGAGUGCCGUACAGAACG [C31U C60G G67A],≤ 0.5
2,GUUCCGUUGGCGUAAUGGUAACGCGUCUCCUUCCUAAGGAGAAGACUGCGGGUUCGCAUCCCGUACGGGACG [C31U A57C G58A A69G],0.554
3,GUUCCGUUGGCGUAAUGGUAACGCGUCUCCUUACUAAGGAGAAGACUGCGGGUUCGAGUCCCGUACGGAACG [C31U C33A],0.585
4,GUUCCGUUGGCGUAAUGGUAACGCGUCUCCUUCCUAAGGAGAAGACUGUGGGUUCGAGUACCCUACGGAACG [C31U C49U C60A G63C],≤ 0.5
5,GUUCCGUUGGCGUAAUGGUAACGCGUCUCCUUUCUACGGAGAAGACUGCGGGUUUGAGUCCCGUACGGAACG [C31U C33U A37C C55U],≤ 0.5
6,GUUCCGUUGGCGUAAUGGUAACGCGUCUCCUUCCUAAGGAGAAGAUUGCGGGUUCGAGUCCCGUACGGAACG [C31U C46U],1.02
7,GUUCCGUUGGCGUAAUGGUAACGCGUCUCCUUCCUAAGGAGAAGACUGCGGGUUCGAGUCCAGUACGGAACG [C31U C62A],0.776
8,GUUCCGUUGGCGUAAUGGUAACGCGUCUCCUUCCUAAGGAGAAGACUGCGGGUUCGAGUCCGGUACGGAACG [C31U C62G],0.949
9,GUUCCGUUGGCGUAAUGGUAACGCGUCUCCUUCCUAAGGAGAAGACUGCGGGUUCGAGUCCCGUACGGUACG [C31U A69U],0.999
10,GUUCCGUUGGCGUAAUGGUAACGCGUCUCCUUCCUAAGGAGAAGACUGCGGGUUCGAGUCCCGUACGGGACG [C31U A69G],0.924
11,GUUCCGUUGGCGUAAUGGUAACGCGUCUCCUUCAUAAGGGGAAGACUGCGGGUUCGAGUCCCGUACGGAACG [C31U C34A A40G],≤ 0.5
12,GUUCCGUUGGCGUAAUGGUAACGCGUCUCCUUCCUAAGGAGACGACUGCGGGUCCGAGUCCCGUCCGGAACG [C31U A43C U54C A65C],≤ 0.5
13,GUUCCGUUGGCGUAAUGGUAACGCGUCUCCUUCCUAAGGAGAAGACUGCGGGUUCGAGUCCCGUACGGAGCG [C31U A70G],1.1
14,GUUCCGUUGGCGUAAUGGUAACGCGUCUCCUUCCUAAGGAGAAGACUGGGGAUUCGAGUCCUGUACGGAACG [C31U C49G G52A C62U],≤ 0.5
15,GUUCCGUUGGCGUAAUGGUAACGCGUCUCCUUCCUAAGGAGAAGACUGUGGGUUCGAGUCCCGUAAAGAACG [C31U C49U C66A G67A],≤ 0.5
16,GUUCCGUUGGCGUAAUGGUAACGCGUCUCCUUCCUAAGGAGAUGACUGCGGGUUCGAGUCCCGUACGGAACG [C31U A43U],1.11
17,GUUCCGUUGGCGUAAUGGUAACGCGUCUCCUUCCUAAGGAGACGACUGCGGGUUCGAGUCCCGUACGGAACG [C31U A43C],1.17
18,GUUCCGUUGGCGUAAUGGUAACGCGUCUCCUUCAUAAGGAGAAGACUGCGGGUUCGAGUCGCGUACGGAACG [C31U C34A C61G],≤ 0.5
